Measurements: paper PMC4703501 (Leukemia, 2015)

What was measured:
PI3K-δ = PI3K-δ (Homo sapiens, UniProt O00329); test: in vitro kinase assay, recombinant protein; assay type: biochemical
In short: (§1)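 Recombinant kinases were incubated with the indicated concentrations of test compound in in vitro kinase assays. Activity values were plotted against log drug concentration. IC50 came from sigmoidal non-linear regression with variable slope.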

[1] = tested on: Granta 519 and Z138C cells; test: CDK4/CYCLIN D/Rb pathway western blot; assay type: cell-based, human; conditions: 24 hours
In short: (§2)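 Granta 519 and Z138C cells (RPMI or DMEM, 10% FBS, pen-strep, 37°C, 5% CO₂) received vehicle or increasing concentrations of test compound for 24 hours. Whole-cell extracts were made in NP-40 lysis buffer (Tris pH 7.4, NaF, Na₃VO₄), run on SDS-PAGE and blotted to nitrocellulose. Detection used infrared imaging, GAPDH was the loading control, and 4 independent experiments were done.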

[2] = tested on: exponentially growing Z138 cells; test: p65; assay type: cell-based, human; conditions: 24 hrs
In short: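 Exponentially growing Z138 cells were exposed to test compound. Whole-cell extracts were probed by western blot for p65 (NF-kB) phosphorylation.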

Z138C cells = test: cell cycle distribution, propidium iodide flow cytometry; assay type: cell-based, human; conditions: 24 hours
In short: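 Z138C cells were treated with DMSO or increasing concentrations of test compound for 24 hours. They were then ethanol-fixed, PBS-washed and stained with RNase plus propidium iodide at 37°C for 20 min. DNA content was measured by flow cytometry to assign cell-cycle phases.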

[3] = tested on: Granta 519 and Z138 cell lines; test: MAP kinase pathway; assay type: cell-based, human; conditions: 24 hrs
ARK5 = ARK5 (Homo sapiens, UniProt O60285); test: in vitro kinase assay, recombinant protein; assay type: biochemical
In short: as §1

HeLa cells = test: TNF-α induced p65 NF-kB phosphorylation western blot; assay type: cell-based, human; conditions: 5ng/ml TNF-α for 5 min after treatment
In short: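 Positive-control system: HeLa cells were pretreated with test compound, then stimulated with 5ng/ml TNF-α for 5 min. Phospho-p65 NF-kB was assessed by western blot of whole-cell extracts.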

[4] = tested on: Granta 519 and Z138C cells; test: PI3K/AKT/mTOR pathway western blot; assay type: cell-based, human; conditions: 24 hours
In short: as §2

[5] = tested on: Granta 519 and Z138C cells; test: apoptosis markers; assay type: cell-based, human
In short: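 Granta 519 and Z138C cells were treated with test compound, then lysed in NP-40 buffer. Western blots on nitrocellulose assessed full-length caspases 3, 7 and 9 and PARP cleavage as apoptosis markers.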

mantle cell lymphoma = conditions: Phase I trial, patients with refractory disease; cited from earlier work

Sequence of PI3K-δ (O00329 whole entry): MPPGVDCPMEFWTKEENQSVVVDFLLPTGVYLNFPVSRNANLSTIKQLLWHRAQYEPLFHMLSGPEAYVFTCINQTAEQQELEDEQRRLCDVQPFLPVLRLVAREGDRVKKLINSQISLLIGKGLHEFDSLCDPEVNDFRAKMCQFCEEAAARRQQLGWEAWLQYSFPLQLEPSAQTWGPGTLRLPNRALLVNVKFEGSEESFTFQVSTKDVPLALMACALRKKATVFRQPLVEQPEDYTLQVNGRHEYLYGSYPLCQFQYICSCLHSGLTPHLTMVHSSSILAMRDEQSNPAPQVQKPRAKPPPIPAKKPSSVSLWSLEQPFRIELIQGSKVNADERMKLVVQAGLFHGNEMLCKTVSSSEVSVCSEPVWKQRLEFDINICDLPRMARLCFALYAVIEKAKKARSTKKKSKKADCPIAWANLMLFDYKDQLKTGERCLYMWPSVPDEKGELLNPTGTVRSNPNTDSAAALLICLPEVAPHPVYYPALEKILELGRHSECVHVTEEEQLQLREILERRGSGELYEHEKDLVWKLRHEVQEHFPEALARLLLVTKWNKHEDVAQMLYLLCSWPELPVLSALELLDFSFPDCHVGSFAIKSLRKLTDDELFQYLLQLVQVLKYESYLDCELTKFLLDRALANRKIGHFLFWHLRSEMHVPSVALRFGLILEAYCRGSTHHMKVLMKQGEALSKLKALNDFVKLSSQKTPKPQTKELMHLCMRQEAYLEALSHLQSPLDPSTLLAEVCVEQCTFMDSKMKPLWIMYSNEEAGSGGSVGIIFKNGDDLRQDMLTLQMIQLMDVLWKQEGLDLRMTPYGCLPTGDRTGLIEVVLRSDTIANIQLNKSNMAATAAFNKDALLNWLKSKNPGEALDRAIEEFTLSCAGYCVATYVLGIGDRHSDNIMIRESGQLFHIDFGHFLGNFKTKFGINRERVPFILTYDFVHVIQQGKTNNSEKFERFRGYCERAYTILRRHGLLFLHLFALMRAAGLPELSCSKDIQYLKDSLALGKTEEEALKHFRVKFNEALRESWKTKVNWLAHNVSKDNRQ
Sequence of PI3K-δ (P27986 whole entry partner): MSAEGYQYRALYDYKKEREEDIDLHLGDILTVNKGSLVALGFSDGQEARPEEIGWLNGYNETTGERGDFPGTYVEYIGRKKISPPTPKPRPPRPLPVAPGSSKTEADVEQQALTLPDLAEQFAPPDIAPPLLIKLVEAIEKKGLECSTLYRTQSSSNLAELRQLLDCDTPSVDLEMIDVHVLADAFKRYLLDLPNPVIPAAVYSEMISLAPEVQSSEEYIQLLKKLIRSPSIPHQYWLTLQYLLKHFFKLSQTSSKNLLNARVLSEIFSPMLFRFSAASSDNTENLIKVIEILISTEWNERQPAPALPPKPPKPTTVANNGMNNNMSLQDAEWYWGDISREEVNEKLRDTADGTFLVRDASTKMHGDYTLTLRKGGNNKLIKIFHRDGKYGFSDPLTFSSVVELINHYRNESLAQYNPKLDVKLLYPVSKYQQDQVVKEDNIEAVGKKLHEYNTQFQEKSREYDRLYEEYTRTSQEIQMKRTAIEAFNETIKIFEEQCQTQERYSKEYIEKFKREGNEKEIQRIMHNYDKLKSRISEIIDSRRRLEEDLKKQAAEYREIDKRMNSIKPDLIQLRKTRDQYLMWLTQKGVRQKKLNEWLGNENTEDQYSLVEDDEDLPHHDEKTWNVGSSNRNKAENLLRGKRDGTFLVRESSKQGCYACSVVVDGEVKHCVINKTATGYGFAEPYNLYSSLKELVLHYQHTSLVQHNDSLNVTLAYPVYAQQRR
Sequence of ARK5 (O60285 whole entry): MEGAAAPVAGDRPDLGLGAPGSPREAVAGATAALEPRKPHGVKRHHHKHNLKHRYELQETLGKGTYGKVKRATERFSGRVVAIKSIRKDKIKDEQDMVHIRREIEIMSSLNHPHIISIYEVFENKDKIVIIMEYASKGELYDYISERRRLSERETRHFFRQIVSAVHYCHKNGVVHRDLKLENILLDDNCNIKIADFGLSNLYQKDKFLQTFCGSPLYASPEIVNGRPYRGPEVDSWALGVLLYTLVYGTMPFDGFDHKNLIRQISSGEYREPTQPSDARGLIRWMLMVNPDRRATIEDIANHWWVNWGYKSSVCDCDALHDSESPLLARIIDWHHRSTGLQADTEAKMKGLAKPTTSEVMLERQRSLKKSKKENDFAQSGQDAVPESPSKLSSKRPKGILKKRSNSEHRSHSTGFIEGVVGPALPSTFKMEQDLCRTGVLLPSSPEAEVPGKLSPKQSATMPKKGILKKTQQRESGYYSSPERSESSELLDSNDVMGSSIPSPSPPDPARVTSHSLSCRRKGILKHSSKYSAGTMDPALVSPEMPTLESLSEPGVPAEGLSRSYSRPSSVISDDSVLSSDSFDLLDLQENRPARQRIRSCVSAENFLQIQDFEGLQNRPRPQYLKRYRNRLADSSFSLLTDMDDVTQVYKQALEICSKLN

IC50 (PI3K-δ) [µM] | inhibitory activity against PI3K-δ (PI3K-δ; in vitro kinase assay) | IC50 (ARK5) [µM] | Structure (SMILES) | levels of CDK4 and CDK2 [1] | p21 levels [1] | phosphorylation of pRb and p130 ([1]; increasing concentrations) | phosphorylation status of p65 (NF-kB) [2] | accumulation of cells in the sub-G1 phase (Z138C cells; for ON123300 at higher concentrations) | accumulation of cells in the G1 phase (Z138C cells; increasing concentrations) | phosphorylation status of MEK or ERK kinases [3] | phosphorylation status of p65 (HeLa cells) | phosphorylation status of AKT, mTOR, 4EBP1 and S6 ribosomal protein (S6RB) [4] | PARP cleavage at lower concentrations ([5]; 72–96 hrs incubation, data not shown) | evidence of apoptosis (PARP cleavage, caspases) ([5]; 24 hrs, increasing concentrations) | efficacy as a single agent (mantle cell lymphoma)
> 10 | failed to show any inhibitory activity | > 5 | CC(=O)c1c(C)c2cnc(Nc3ccc(N4CCNCC4)cn3)nc2n(C2CCCC2)c1=O [PD0332991, reference compound] | unaffected | not readily seen | inhibited the phosphorylation of pRb and p130 | no change | little or no accumulation of cells in the sub-G1 phase | rapid accumulation of the cells in the G1 phase | neither ON123300 nor PD0332991 has any effect | little or no effect | no discernable change | did not show any PARP cleavage | no evidence of apoptosis | 
 |  |  | CC[C@H](Nc1ncnc2[nH]cnc12)c1nc2cccc(F)c2c(=O)n1-c1ccccc1 [idelalisib] |  |  |  |  |  |  |  |  |  |  |  | modestly effective
 |  |  | Nc1ccc2ncnc(NCCc3ccc(Oc4ccccc4)cc3)c2c1 [QNZ] |  |  |  |  |  |  |  | strong inhibition |  |  |  | 
